# Measured values: ChEMBL document CHEMBL1833955, “Optimization of (arylpiperazinylbutyl)oxindoles exhibiting selective 5-HT₇ receptor antagonist activity” (J Med Chem, 2011)
# Tests used:
# [1] = molecular target: 5-hydroxytryptamine receptor 7 (Homo sapiens, UniProt P34969); test: Displacement of [3H]CT from human 5-HT7 receptor expressed in CHO cells by scintillation spectrometry; format: cell-based
# Summary of the method: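 Cloned human 5-HT7 receptor from CHO cells, run under the supplier's recommended conditions with [3H]CT. Nonspecific binding with 25 μM clozapine. Ended by GF/C filtration, then scintillation counting. Ki taken from two nine-concentration displacement curves run in triplicate, single-site fit.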
# [2] = molecular target: T1, Adrenergic receptor alpha-1 (Rattus norvegicus, UniProt P15823+P23944+P43140); test: Displacement of [3H]prazosin from alpha1-adrenergic receptor in rat frontal cortex membrane after 45 mins by scintillation spectrometry; format: cell membranes
# T1 sequence (P15823 whole entry): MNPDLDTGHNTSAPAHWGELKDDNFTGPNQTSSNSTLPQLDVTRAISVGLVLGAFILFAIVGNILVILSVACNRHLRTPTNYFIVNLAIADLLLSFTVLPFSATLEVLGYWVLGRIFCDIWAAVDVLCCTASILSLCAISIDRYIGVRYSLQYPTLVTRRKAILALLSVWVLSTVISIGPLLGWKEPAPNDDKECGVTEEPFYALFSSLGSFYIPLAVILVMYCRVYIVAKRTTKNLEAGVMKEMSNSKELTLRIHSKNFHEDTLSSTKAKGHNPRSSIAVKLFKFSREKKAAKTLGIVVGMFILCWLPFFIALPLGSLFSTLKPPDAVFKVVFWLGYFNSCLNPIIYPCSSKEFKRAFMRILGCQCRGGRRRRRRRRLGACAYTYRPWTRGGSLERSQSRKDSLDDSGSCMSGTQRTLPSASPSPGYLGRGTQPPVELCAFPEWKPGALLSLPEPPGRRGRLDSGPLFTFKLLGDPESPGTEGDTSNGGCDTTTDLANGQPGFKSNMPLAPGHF
# T1 sequence (P23944 whole entry): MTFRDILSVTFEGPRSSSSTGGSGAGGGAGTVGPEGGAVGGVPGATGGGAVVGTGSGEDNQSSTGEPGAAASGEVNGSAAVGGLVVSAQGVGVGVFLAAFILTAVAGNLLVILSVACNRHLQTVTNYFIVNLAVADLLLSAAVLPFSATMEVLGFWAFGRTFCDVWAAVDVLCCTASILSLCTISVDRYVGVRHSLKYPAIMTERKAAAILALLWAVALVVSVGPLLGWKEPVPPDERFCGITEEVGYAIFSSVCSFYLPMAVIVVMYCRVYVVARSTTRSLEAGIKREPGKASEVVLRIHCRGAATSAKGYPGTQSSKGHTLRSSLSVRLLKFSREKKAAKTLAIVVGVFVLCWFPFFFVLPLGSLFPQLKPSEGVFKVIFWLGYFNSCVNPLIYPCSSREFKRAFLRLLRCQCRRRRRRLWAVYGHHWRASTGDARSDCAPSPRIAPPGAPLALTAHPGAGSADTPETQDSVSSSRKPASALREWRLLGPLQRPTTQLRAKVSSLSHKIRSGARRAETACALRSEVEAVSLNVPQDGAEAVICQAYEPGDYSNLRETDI
# T1 sequence (P43140 whole entry): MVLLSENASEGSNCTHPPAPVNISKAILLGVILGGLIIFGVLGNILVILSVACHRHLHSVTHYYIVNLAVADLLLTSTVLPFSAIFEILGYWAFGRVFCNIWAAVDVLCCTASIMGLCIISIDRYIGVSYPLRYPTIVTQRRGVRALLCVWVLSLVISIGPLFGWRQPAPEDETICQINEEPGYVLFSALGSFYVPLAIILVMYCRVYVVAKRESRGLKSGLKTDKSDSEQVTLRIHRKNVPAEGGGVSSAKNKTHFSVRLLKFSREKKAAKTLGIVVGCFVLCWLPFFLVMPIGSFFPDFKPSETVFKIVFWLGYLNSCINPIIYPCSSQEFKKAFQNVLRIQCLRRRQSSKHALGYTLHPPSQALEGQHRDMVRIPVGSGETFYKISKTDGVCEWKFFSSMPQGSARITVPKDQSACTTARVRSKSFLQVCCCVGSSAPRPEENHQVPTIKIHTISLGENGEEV
# Summary of the method: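 Rat frontal cortex tissue frozen on dry ice, homogenised in 50 mM Tris-HCl pH 7.7 and washed by centrifugation. [3H]prazosin at 0.6 nM; 10 μM prazosin defines nonspecific binding. 45 min at 25 °C, GF/B filtration, scintillation counting. Triplicates; Ki from two nine-concentration curves fitted to a single-site model.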
# [3] = molecular target: T2, 5-hydroxytryptamine receptor 1A (Rattus norvegicus) (UniProt P19327); test: Displacement of [3H]8-OH-DPAT from 5-HT1A receptor in rat frontal cortex membrane at 10^-7 M after 45 mins by scintillation counting; format: cell membranes
# T2 sequence (whole entry): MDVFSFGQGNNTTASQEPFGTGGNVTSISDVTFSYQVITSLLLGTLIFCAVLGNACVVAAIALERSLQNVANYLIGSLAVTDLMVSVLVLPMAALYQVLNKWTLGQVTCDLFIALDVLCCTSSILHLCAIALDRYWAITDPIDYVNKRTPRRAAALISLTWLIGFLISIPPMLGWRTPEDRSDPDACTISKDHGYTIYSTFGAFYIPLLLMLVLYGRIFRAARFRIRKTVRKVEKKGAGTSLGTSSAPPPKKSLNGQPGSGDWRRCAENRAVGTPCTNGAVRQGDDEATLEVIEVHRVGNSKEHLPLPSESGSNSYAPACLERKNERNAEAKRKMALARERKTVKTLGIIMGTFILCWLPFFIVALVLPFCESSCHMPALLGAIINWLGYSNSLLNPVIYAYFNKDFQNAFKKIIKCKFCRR
# [4] = Plasma concentration in NMRI mouse at 3 mg/kg, ip after 30 mins by HPLC-MS/MS analysis; format: ADME, organism-based; parameters: dose 3 mg/kg, route intraperitoneal
# Summary of the method: (§1)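 Male NMRI mice, 25–30 g, given four compounds together ip as a cassette suspension in 0.4% methyl cellulose (n = 3/dose). After 30 min, vena cava blood and brain collected. Brain homogenised in 4 volumes of water; samples extracted with acetonitrile–water 3:1 and analysed by gradient HPLC-MS/MS against spiked calibrators. Brain/plasma given as percentage.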
# [5] = Metabolic stability in human liver microsomes after 60 mins by HPLC-MS/MS analysis; format: ADME, Microsome; conditions: read-out: Stability
# Summary of the method: (§2)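 Test compound at 100 nM final incubated with rat or human liver microsomes (0.33 mg/mL) at 37 °C for 0, 5, 15, 30 and 60 min. Buffer Tris-HCl pH 7.4 with Mg2+ and BSA. Reaction started with NADPH and stopped with ice-cold MeOH. Parent compound measured by HPLC-MS/MS, positive-ion MRM.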
# [6] = Metabolic stability in rat liver microsomes after 60 mins by HPLC-MS/MS analysis; format: ADME, Microsome; conditions: read-out: Stability; summary of the method: as §2
# [7] = Plasma concentration in NMRI mouse at 1 mg/kg, ip after 30 mins by HPLC-MS/MS analysis; format: ADME, organism-based; parameters: dose 1 mg/kg, route intraperitoneal; summary of the method: as §1
# Mus musculus = test: Anxiolytic activity in ip dosed NMRI mouse assessed as behavioral activity administered 30 mins prior to test measured up to 5 mins by light-dark test; format: functional; conditions: read-out: MED
# Summary of the method: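 Male NMRI mice, 25–33 g, housed in the dark, dosed ip 30 min before test. Each mouse placed in the centre of the lit side of an automated two-compartment chamber under a 2-lx light. Activity recorded for 5 min: time in each area, transitions, horizontal and vertical activity. Means ± SEM, one-way ANOVA with Duncan's test; MED reported.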
# [8] = Plasma concentration in NMRI mouse at 10 mg/kg, ip after 30 mins by HPLC-MS/MS analysis; format: ADME, organism-based; parameters: dose 10 mg/kg, route intraperitoneal; summary of the method: as §1
# [9] = Drug level in NMRI mouse brain at 10 mg/kg, ip after 30 mins by HPLC/MS/MS analysis; format: ADME, organism-based; parameters: dose 10 mg/kg, route intraperitoneal; conditions: read-out: Drug uptake; summary of the method: as §1
# [10] = Drug level in NMRI mouse brain at 1 mg/kg, ip after 30 mins by HPLC/MS/MS analysis; format: ADME, organism-based; parameters: dose 1 mg/kg, route intraperitoneal; conditions: read-out: Drug uptake; summary of the method: as §1
# [11] = Selectivity ratio of Ki for alpha1-adrenergic receptor in rat frontal cortex membrane to Ki for human 5-HT7 receptor; format: cell membranes
# [12] = Selectivity ratio of Ki for 5-HT1A receptor in rat frontal cortex membrane to Ki for human 5-HT7 receptor; format: cell membranes
# [13] = Drug level in NMRI mouse brain at 3 mg/kg, ip after 30 mins by HPLC/MS/MS analysis; format: ADME, organism-based; parameters: dose 3 mg/kg, route intraperitoneal; conditions: read-out: Drug uptake; summary of the method: as §1
# [14] = molecular target: T3, 5-hydroxytryptamine receptor 1A (Rattus norvegicus, UniProt P19327); test: Displacement of [3H]8-OH-DPAT from 5-HT1A receptor in rat frontal cortex membrane after 45 mins by scintillation counting; format: cell membranes
# T3 sequence (P19327 whole entry): T2 sequence (whole entry)
# Summary of the method: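 Membranes from adult rat frontal cortex, prepared in 50 mM Tris-HCl pH 7.7 with washes and a 37 °C preincubation. Incubation buffer: 6.66 mM CaCl2, 16.66 μM pargyline, 0.166% ascorbic acid. Ligand 1.5 nM [3H]8-OH-DPAT; 10 μM 5-HT defines nonspecific binding. 45 min at 25 °C, GF/B filtration, scintillation counting. Triplicates; Ki from two nine-point curves, single-site fit.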
# Sequence of 5-hydroxytryptamine receptor 7 (P34969 whole entry): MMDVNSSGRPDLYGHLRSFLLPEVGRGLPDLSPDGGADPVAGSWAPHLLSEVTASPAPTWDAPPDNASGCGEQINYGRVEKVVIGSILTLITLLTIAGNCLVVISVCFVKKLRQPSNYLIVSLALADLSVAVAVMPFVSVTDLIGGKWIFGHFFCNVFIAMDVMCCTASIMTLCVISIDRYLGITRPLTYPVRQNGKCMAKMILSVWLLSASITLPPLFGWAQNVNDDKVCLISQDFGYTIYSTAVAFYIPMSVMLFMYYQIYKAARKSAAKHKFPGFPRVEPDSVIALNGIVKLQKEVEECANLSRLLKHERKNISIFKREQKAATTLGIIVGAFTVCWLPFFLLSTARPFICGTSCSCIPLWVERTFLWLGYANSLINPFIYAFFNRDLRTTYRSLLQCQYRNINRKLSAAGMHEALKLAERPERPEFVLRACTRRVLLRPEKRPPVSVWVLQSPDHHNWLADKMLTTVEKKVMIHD
Ki [1] [nM],Ki [2] [nM],inhibition [3] [%],Ki [14] [nM],SMILES,also measured
107,757,–,–,O=C1Nc2c(Cl)cc(Cl)cc2C1CCCCN1CCN(c2ccc(Cl)cc2)CC1 (configuration not stated),–
5,14,10,–,O=C1Nc2ccccc2C1CCCCN1CCN(c2ccc(F)cc2)CC1 (configuration not stated),–
–,215,9,–,CCC1(CCCCN2CCN(c3ccc(Cl)cc3)CC2)C(=O)Nc2cc(F)ccc21 (configuration not stated),concentration at 0.5 h [4]: 130 nM; remaining at 1 h [5]: 29%; remaining at 1 h [6]: 9%; concentration at 0.5 h [7]: 46 nM; minimal effective dose (Mus musculus): > 10 mg/kg; concentration at 0.5 h [8]: 177 nM; concentration at 0.5 h [9]: 135 nM; concentration at 0.5 h [10]: 33 nM; Ratio Ki [11]: 272; Ratio Ki [12]: > 100; concentration at 0.5 h [13]: 99 nM
139,380,11,–,CCC1(CCCCN2CCN(c3ccc(Cl)cc3Cl)CC2)C(=O)Nc2ccccc21 (configuration not stated),remaining at 1 h [5]: 28%; remaining at 1 h [6]: 17%; Ratio Ki [11]: 3
6.9,29,11,–,CCC1(CCCCN2CCC(c3ccc(F)cc3)CC2)C(=O)Nc2ccccc21 (configuration not stated),–
72,97,–,680,CCC1(CCCCN2CCN(c3cccc(Cl)c3)CC2)C(=O)Nc2c1cc(Cl)c(F)c2Cl (configuration not stated),–
47,20,–,–,O=C1Nc2ccc(F)cc2C1CCCCN1CCN(c2ccccc2)CC1 (configuration not stated),–
53,64,–,30,CCC1(CCCCN2CCN(c3ccccc3Cl)CC2)C(=O)Nc2ccccc21 (configuration not stated),–
40,116,0,–,O=C1Nc2ccc(F)cc2C1CCCCN1CCN(c2ccc(Cl)cc2)CC1 (configuration not stated),remaining at 1 h [5]: 44%; remaining at 1 h [6]: 28%; Ratio Ki [11]: 3; Ratio Ki [12]: > 100
16,22,–,243,O=C1Nc2ccccc2C1CCCCN1CCN(c2ccccc2)CC1 (configuration not stated),–
11,–,–,73,CCC1(CCCCN2CCN(c3cccc(F)c3)CC2)C(=O)Nc2ccccc21 (configuration not stated),–
–,117,16,–,CCC1(CCCCN2CCN(c3cccc(Cl)c3)CC2)C(=O)Nc2cc(F)c(Cl)cc21 (configuration not stated),remaining at 1 h [5]: 46%; remaining at 1 h [6]: 16%; Ratio Ki [11]: 13; Ratio Ki [12]: > 100
5.1,–,–,36,CCC1(CCCCN2CCN(c3cccc(C(F)(F)F)c3)CC2)C(=O)Nc2ccccc21 (configuration not stated),–
16.8,33,–,99,O=C1Nc2cc(F)ccc2C1CCCCN1CCN(c2ccccn2)CC1 (configuration not stated),–
–,46,–,111,CCC1(CCCCN2CCN(c3cccc(Cl)c3)CC2)C(=O)Nc2ccc(F)cc21 (configuration not stated),–
4,150,–,55,CCC1(CCCCN2CCN(c3ccccn3)CC2)C(=O)Nc2ccccc21 (configuration not stated),–
25,55,6,–,O=C1Nc2cc(F)ccc2C1CCCCN1CCN(c2ccc(Cl)cc2)CC1 (configuration not stated),–
10.9,130,–,56,O=C1Nc2ccccc2C1CCCCN1CCN(c2ccccn2)CC1 (configuration not stated),–
6.7,12.5,–,118,O=C1Nc2cc(F)ccc2C1CCCCN1CCN(c2cccc(Cl)c2)CC1 (configuration not stated),–
10,191,0,–,CCC1(CCCCN2CCN(c3ccc(Cl)cc3)CC2)C(=O)Nc2cc(F)c(Cl)cc21 (configuration not stated),remaining at 1 h [5]: 10%; remaining at 1 h [6]: 18%; Ratio Ki [11]: 19; Ratio Ki [12]: > 100
7,42,–,–,O=C1Nc2ccccc2C1CCCCN1CCN(c2ccc(Cl)cc2)CC1 (configuration not stated),remaining at 1 h [5]: 52%; remaining at 1 h [6]: 10%; Ratio Ki [11]: 6; Ratio Ki [12]: 257
–,27,–,9.8,CCC1(CCCCN2CCN(c3ccccc3OC)CC2)C(=O)Nc2ccccc21 (configuration not stated),–

SMILES,Ki [1] [nM],Ki [2] [nM],inhibition [3] [%],Ki [14] [nM],also measured
CCC1(CCCCN2CC=C(c3ccc(F)cc3)CC2)C(=O)Nc2ccccc21 (configuration not stated),–,46,62,–,–
O=C1Nc2cc(F)ccc2C1CCCCN1CC=C(c2cccc(Cl)c2)CC1 (configuration not stated),13,–,72,–,–
O=C1Nc2ccccc2C1CCCCN1CC=C(c2cccc(C(F)(F)F)c2)CC1 (configuration not stated),11.1,310,–,19,–
CCC1(CCCCN2CC=C(c3cccc(Cl)c3)CC2)C(=O)Nc2ccc(F)cc21 (configuration not stated),52,140,–,123,–
